Results published in ChEMBL document CHEMBL1795311, “Synthesis, antiproliferative activity, and mechanism of action of a series of 2-{[(2E)-3-phenylprop-2-enoyl]amino}benzamides” (Eur J Med Chem, 2011).

Legend:
K562 [1] = assay: Antiproliferative activity against human K562 cells at 10 uM after 48 hrs by trypan blue assay; format: functional; conditions: K562, 48 h, read-out: GI
K562 [2] = assay: Growth inhibition of human K562 cells after 48 hrs by trypan blue assay; format: functional, cell-based; conditions: K562, 48 h
CCRF-CEM = assay: Growth inhibition of human CCRF-CEM cells after 48 hrs by SRB assay; format: functional
How it was run: (§1)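 NCI DTP panel cells grown in RPMI 1640 with 5% FBS and 2 mM L-glutamine, preincubated 24 h, then given five concentrations (10-fold or ½-log dilutions from DMSO stock) for 48 h at 37 °C. Cells fixed with TCA, stained with SRB, absorbance read at 515 nm, with time-zero plates as reference.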

HL-60 = assay: Growth inhibition of human HL60 cells after 48 hrs by SRB assay; format: functional; conditions: HL-60, 48 h; how it was run: as §1
K562 [3] = assay: Growth inhibition of human K562 cells after 48 hrs by SRB assay; format: functional; conditions: K562, 48 h; how it was run: as §1
MOLT-4 = assay: Growth inhibition of human MOLT4 cells after 48 hrs by SRB assay; format: functional; conditions: MOLT-4, 48 h; how it was run: as §1
A549 = assay: Growth inhibition of human A549 cells after 48 hrs by SRB assay; format: functional; conditions: A549, 48 h; how it was run: as §1
EKVX = assay: Growth inhibition of human EKVX cells after 48 hrs by SRB assay; format: functional; how it was run: as §1
HOP-62 = assay: Growth inhibition of human HOP62 cells after 48 hrs by SRB assay; format: functional; conditions: HOP-62, 48 h; how it was run: as §1
HOP-92 = assay: Growth inhibition of human HOP92 cells after 48 hrs by SRB assay; format: functional; conditions: HOP-92, 48 h; how it was run: as §1
NCI-H226 = assay: Growth inhibition of human NCI-H226 cells after 48 hrs by SRB assay; format: functional; conditions: NCI-H226, 48 h; how it was run: as §1
NCI-H23 = assay: Growth inhibition of human NCI-H23 cells after 48 hrs by SRB assay; format: functional; conditions: NCI-H23, 48 h; how it was run: as §1
NCI-H460 = assay: Growth inhibition of human NCI-H460 cells after 48 hrs by SRB assay; format: functional; conditions: NCI-H460, 48 h; how it was run: as §1
NCI-H522 = assay: Growth inhibition of human NCI-H522 cells after 48 hrs by SRB assay; format: functional; conditions: NCI-H522, 48 h; how it was run: as §1
COLO 205 = assay: Growth inhibition of human COLO205 cells after 48 hrs by SRB assay; format: functional; conditions: COLO 205, 48 h; how it was run: as §1
HCC 2998 = assay: Growth inhibition of human HCC2998 cells after 48 hrs by SRB assay; format: functional; conditions: HCC 2998, 48 h; how it was run: as §1
HCT-116 = assay: Growth inhibition of human HCT116 cells after 48 hrs by SRB assay; format: functional; conditions: HCT-116, 48 h; how it was run: as §1
HCT-15 = assay: Growth inhibition of human HCT15 cells after 48 hrs by SRB assay; format: functional; conditions: HCT-15, 48 h; how it was run: as §1
HT-29 = assay: Growth inhibition of human HT-29 cells after 48 hrs by SRB assay; format: functional; conditions: HT-29, 48 h; how it was run: as §1
KM12 = assay: Growth inhibition of human KM12 cells after 48 hrs by SRB assay; format: functional; conditions: KM12, 48 h; how it was run: as §1
SW-620 = assay: Growth inhibition of human SW620 cells after 48 hrs by SRB assay; format: functional; conditions: SW-620, 48 h
How it was run: (§2)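 Run by the NCI Developmental Therapeutics Program: cells in RPMI 1640 with 5% FBS and 2 mM L-glutamine, plated at 5000–40,000 cells/well and grown 24 h before dosing. Drug (DMSO stock) given at five concentrations for 48 h at 37 °C, 5% CO2. Adherent cells fixed with cold TCA, stained with 0.4% SRB and read at 515 nm. GI50, TGI and LC50 taken from the time-zero, control and treated absorbances.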

SF-268 = assay: Growth inhibition of human SF268 cells after 48 hrs by SRB assay; format: functional; conditions: SF-268, 48 h; how it was run: as §1
SF-295 = assay: Growth inhibition of human SF295 cells after 48 hrs by SRB assay; format: functional; conditions: SF-295, 48 h; how it was run: as §1
SF-539 = assay: Growth inhibition of human SF539 cells after 48 hrs by SRB assay; format: functional; conditions: SF-539, 48 h; how it was run: as §1
SNB-19 = assay: Growth inhibition of human SNB19 cells after 48 hrs by SRB assay; format: functional; conditions: SNB-19, 48 h; how it was run: as §2
SNB-75 = assay: Growth inhibition of human SNB75 cells after 48 hrs by SRB assay; format: functional; conditions: SNB-75, 48 h; how it was run: as §2
U-251 = assay: Growth inhibition of human U251 cells after 48 hrs by SRB assay; format: functional; conditions: U-251, 48 h; how it was run: as §2
LOX IMVI = assay: Growth inhibition of human LOXIMVI cells after 48 hrs by SRB assay; format: functional; how it was run: as §1
Malme-3M = assay: Growth inhibition of human MALME-3M cells after 48 hrs by SRB assay; format: functional; how it was run: as §1
M14 = assay: Growth inhibition of human M14 cells after 48 hrs by SRB assay; format: functional; conditions: M14, 48 h; how it was run: as §1
MDA-MB-435 = assay: Growth inhibition of human MDA-MB-435 cells after 48 hrs by SRB assay; format: functional; conditions: MDA-MB-435, 48 h; how it was run: as §1
SK-MEL-2 = assay: Growth inhibition of human SK-MEL-2 cells after 48 hrs by SRB assay; format: functional; conditions: SK-MEL-2, 48 h; how it was run: as §2
SK-MEL-28 = assay: Growth inhibition of human SK-MEL-28 cells after 48 hrs by SRB assay; format: functional; conditions: SK-MEL-28, 48 h; how it was run: as §2
SK-MEL-5 = assay: Growth inhibition of human SK-MEL-5 cells after 48 hrs by SRB assay; format: functional; conditions: SK-MEL-5, 48 h; how it was run: as §2
UACC-257 = assay: Growth inhibition of human UACC257 cells after 48 hrs by SRB assay; format: functional; conditions: UACC-257, 48 h; how it was run: as §2
UACC-62 = assay: Growth inhibition of human UACC62 cells after 48 hrs by SRB assay; format: functional; conditions: UACC-62, 48 h; how it was run: as §2
IGROV-1 = assay: Growth inhibition of human IGROV1 cells after 48 hrs by SRB assay; format: functional; conditions: IGROV-1, 48 h; how it was run: as §1
OVCAR-3 = assay: Growth inhibition of human OVCAR3 cells after 48 hrs by SRB assay; format: functional; conditions: OVCAR-3, 48 h; how it was run: as §1
OVCAR-4 = assay: Growth inhibition of human OVCAR4 cells after 48 hrs by SRB assay; format: functional; conditions: OVCAR-4, 48 h; how it was run: as §1
OVCAR-5 = assay: Growth inhibition of human OVCAR5 cells after 48 hrs by SRB assay; format: functional; conditions: OVCAR-5, 48 h; how it was run: as §1
OVCAR-8 = assay: Growth inhibition of human OVCAR8 cells after 48 hrs by SRB assay; format: functional; conditions: OVCAR-8, 48 h; how it was run: as §1
NCI/ADR-RES = assay: Growth inhibition of human NCI/ADR-RES cells after 48 hrs by SRB assay; format: functional; how it was run: as §1
SK-OV-3 = assay: Growth inhibition of human SKOV3 cells after 48 hrs by SRB assay; format: functional; conditions: SK-OV-3, 48 h; how it was run: as §2
786-0 = assay: Growth inhibition of human 786-0 cells after 48 hrs by SRB assay; format: functional; conditions: 786-0, 48 h; how it was run: as §1
A498 = assay: Growth inhibition of human A498 cells after 48 hrs by SRB assay; format: functional; conditions: A498, 48 h; how it was run: as §1
ACHN = assay: Growth inhibition of human ACHN cells after 48 hrs by SRB assay; format: functional; how it was run: as §1
CAKI-1 = assay: Growth inhibition of human Caki1 cells after 48 hrs by SRB assay; format: functional; conditions: CAKI-1, 48 h; how it was run: as §1
SN12C = assay: Growth inhibition of human SN12C cells after 48 hrs by SRB assay; format: functional; how it was run: as §2
TK-10 = assay: Growth inhibition of human TK10 cells after 48 hrs by SRB assay; format: functional; conditions: TK-10, 48 h; how it was run: as §2
UO-31 = assay: Growth inhibition of human UO31 cells after 48 hrs by SRB assay; format: functional; conditions: UO-31, 48 h; how it was run: as §2
PC-3 = assay: Growth inhibition of human PC3 cells after 48 hrs by SRB assay; format: functional; conditions: PC-3, 48 h; how it was run: as §1
DU-145 = assay: Growth inhibition of human DU145 cells after 48 hrs by SRB assay; format: functional; conditions: DU-145, 48 h; how it was run: as §1
MCF7 = assay: Growth inhibition of human MCF7 cells after 48 hrs by SRB assay; format: functional; conditions: MCF7, 48 h; how it was run: as §1
MDA-MB-231 = assay: Growth inhibition of human MDA-MB-231 cells after 48 hrs by SRB assay; format: functional; conditions: MDA-MB-231, 48 h; how it was run: as §1
[4] = Growth inhibition of human Hs 578T cells after 48 hrs by SRB assay; format: functional; how it was run: as §1
BT-549 = assay: Growth inhibition of human BT549 cells after 48 hrs by SRB assay; format: functional; conditions: BT-549, 48 h; how it was run: as §1
T47D = assay: Growth inhibition of human T47D cells after 48 hrs by SRB assay; format: functional; how it was run: as §2
MDA-MB-468 = assay: Growth inhibition of human MDA-MB-468 cells after 48 hrs by SRB assay; format: functional; conditions: MDA-MB-468, 48 h; how it was run: as §1

Cc1ccc(NC(=O)/C=C/c2ccccc2)c(C(N)=O)c1
inhibition of growth at 10 µM (K562 [1]): 65.4% | IC50 (K562 [2]): 5.5 µM | GI50 (CCRF-CEM): 2.36 µM | GI50 (HL-60): 1.77 µM | GI50 (K562 [3]): 1.11 µM | GI50 (MOLT-4): 3.56 µM | GI50 (A549): 5.81 µM | GI50 (EKVX): 5.18 µM | GI50 (HOP-62): 7.74 µM | GI50 (HOP-92): 11.4 µM | GI50 (NCI-H226): 7.28 µM | GI50 (NCI-H23): 3.38 µM | GI50 (NCI-H460): 3.59 µM | GI50 (NCI-H522): 2.83 µM | GI50 (COLO 205): 1.84 µM | GI50 (HCC 2998): 6.45 µM | GI50 (HCT-116): 3.2 µM | GI50 (HCT-15): 3.77 µM | GI50 (HT-29): 2.31 µM | GI50 (KM12): 2.94 µM | GI50 (SW-620): 3.3 µM | GI50 (SF-268): 10.9 µM | GI50 (SF-295): 3.14 µM | GI50 (SF-539): 2.05 µM | GI50 (SNB-19): 5.69 µM | GI50 (SNB-75): 3.18 µM | GI50 (U-251): 4.13 µM | GI50 (LOX IMVI): 7.65 µM | GI50 (Malme-3M): 7.59 µM | GI50 (M14): 2.35 µM | GI50 (MDA-MB-435): 0.66 µM | GI50 (SK-MEL-2): 4.75 µM | GI50 (SK-MEL-28): 5.24 µM | GI50 (SK-MEL-5): 1.01 µM | GI50 (UACC-257): 17 µM | GI50 (UACC-62): 3.77 µM | GI50 (IGROV-1): 4.37 µM | GI50 (OVCAR-3): 2.18 µM | GI50 (OVCAR-4): 11.4 µM | GI50 (OVCAR-5): 8.2 µM | GI50 (OVCAR-8): 7.49 µM | GI50 (NCI/ADR-RES): 2.79 µM | GI50 (SK-OV-3): 2.79 µM | GI50 (786-0): 4 µM | GI50 (A498): 5.56 µM | GI50 (ACHN): 13.5 µM | GI50 (CAKI-1): 8.92 µM | GI50 (SN12C): 9.63 µM | GI50 (TK-10): 25.8 µM | GI50 (UO-31): 9.62 µM | GI50 (PC-3): 3.97 µM | GI50 (DU-145): 3.66 µM | GI50 (MCF7): 3.48 µM | GI50 (MDA-MB-231): 7.26 µM | GI50 [4]: 1.94 µM | GI50 (BT-549): 4.88 µM | GI50 (T47D): 4.2 µM | GI50 (MDA-MB-468): 3.12 µM
